Measured values from ChEMBL document CHEMBL1121899, “Biological activities of photoaffinity labeling analogues of kinins and their irreversible effects on kinin receptors” (1981).
Where a SMILES comes first, the peptide text is derived from it.

Tests used:
Assay type in all cases: functional
[1] = target: T1, B1 bradykinin receptor (Homo sapiens) (UniProt P46663); assay: Intrinsic activity was determined; conditions: Oryctolagus cuniculus
T1 sequence (whole entry): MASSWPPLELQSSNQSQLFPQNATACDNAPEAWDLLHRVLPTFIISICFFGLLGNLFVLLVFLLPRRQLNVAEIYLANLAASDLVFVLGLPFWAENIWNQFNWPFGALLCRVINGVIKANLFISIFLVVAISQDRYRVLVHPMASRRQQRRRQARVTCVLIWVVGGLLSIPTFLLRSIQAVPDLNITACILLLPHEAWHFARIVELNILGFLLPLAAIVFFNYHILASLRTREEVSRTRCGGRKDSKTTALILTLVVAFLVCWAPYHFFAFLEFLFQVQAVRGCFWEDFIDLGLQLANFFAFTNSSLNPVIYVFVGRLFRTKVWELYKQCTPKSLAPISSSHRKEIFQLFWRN

Oryctolagus cuniculus [2] = organism: Oryctolagus cuniculus; assay: In vitro 50 % Maximal response in rabbit aorta expressing B1 receptor; conditions: read-out: ED50 (the source's name)
[3] = target: T2, B2 bradykinin receptor (Homo sapiens) (UniProt P30411); assay: Percent agonistic activity in rabbit jugular vein expressing B2 receptor relative to bradykinin; conditions: Oryctolagus cuniculus
T2 sequence (whole entry): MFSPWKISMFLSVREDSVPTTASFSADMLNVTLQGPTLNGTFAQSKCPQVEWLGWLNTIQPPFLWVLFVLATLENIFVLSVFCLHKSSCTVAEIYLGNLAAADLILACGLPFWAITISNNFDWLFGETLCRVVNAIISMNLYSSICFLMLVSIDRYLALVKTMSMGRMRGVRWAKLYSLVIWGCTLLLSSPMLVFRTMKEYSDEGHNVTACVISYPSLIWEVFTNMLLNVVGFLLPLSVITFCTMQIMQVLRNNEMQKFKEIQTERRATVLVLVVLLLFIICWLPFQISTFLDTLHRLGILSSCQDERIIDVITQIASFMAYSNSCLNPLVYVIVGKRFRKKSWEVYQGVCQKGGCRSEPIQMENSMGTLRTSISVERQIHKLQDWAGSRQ
How it was run: (§1)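 Isolated rabbit jugular vein strips were equilibrated about 2 h with protease inhibitor SQ 14225 (100 ng/mL) under incandescent light, with no UV. pD₂ was taken as −log of the half-maximal concentration. Relative affinity is given as percent of BK. Specificity was checked by desensitization with BK or an analogue. Antagonists were given as pA₂ from the ID₅₀ that reduces a double agonist dose to a single-dose response.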

[4] = target: T2, B2 bradykinin receptor (Homo sapiens); assay: In vitro 50 % Maximal response in jugular vein expressing B2 receptor; conditions: Oryctolagus cuniculus; how it was run: as §1
Oryctolagus cuniculus [5] = organism: Oryctolagus cuniculus; assay: The compound was tested in vitro on rabbit aorta for residual response in presence of ultraviolet light
How it was run: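 Aorta strips in cycloheximide were challenged twice with [des-Arg⁹]BK and checked with 3 µM noradrenaline and 0.2 µM [Sar¹]angiotensin II. They were then incubated with 100 µM (4'-amino)Phe plus the photolabel and irradiated 10 min around 365 nm (18 mW/cm²). This was done once or twice. Residual [des-Arg⁹]BK response at 60 min was expressed as percent of reference tissues.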

Molecule	Alpha E [1]	EC50 (Oryctolagus cuniculus [2])	Relative affinity [3]	ED50 [4]	Response (Oryctolagus cuniculus [5])
H-RPPGFSPA-OH	0	–	–	–	–
NC(N)=NCCC[C@H](N)C(=O)N1CCC[C@H]1C(=O)N1CCC[C@H]1C(=O)NCC(=O)N[C@@H](Cc1ccccc1)C(=O)N[C@@H](CO)C(=O)N1CCC[C@H]1C(=O)N[C@@H](Cc1ccc(N)cc1)C(=O)O	1	4650 nM	–	–	–
NC(N)=NCCC[C@H](NC(=O)[C@H](Cc1ccc(N)cc1)NC(=O)[C@@H]1CCCN1C(=O)[C@H](CO)NC(=O)[C@H](Cc1ccccc1)NC(=O)CNC(=O)[C@@H]1CCCN1C(=O)[C@@H]1CCCN1C(=O)[C@@H](N)CCCN=C(N)N)C(=O)O (HELM PEPTIDE1{R.P.P.G.F.S.P.[Nc1ccc(C[C@H](N[*:1])C(=O)[*:2])cc1].R}$$$$V2.0)	1	–	9%	19.5 nM	–
H-RPPGLSPF-OH	1	–	–	–	–
H-RPPGFSPYR-OH	1	–	3.5%	–	–
NC(N)=NCCC[C@H](NC(=O)[C@H](Cc1ccccc1)NC(=O)[C@@H]1CCCN1C(=O)[C@H](CO)NC(=O)[C@H](Cc1ccc(N)cc1)NC(=O)CNC(=O)[C@@H]1CCCN1C(=O)[C@@H]1CCCN1C(=O)[C@@H](N)CCCN=C(N)N)C(=O)O (HELM PEPTIDE1{R.P.P.G.[Nc1ccc(C[C@H](N[*:1])C(=O)[*:2])cc1].S.P.F.R}$$$$V2.0)	1	–	3%	57 nM	–
NC(N)=NCCC[C@H](NC(=O)[C@H](CC1CCCCC1)NC(=O)[C@@H]1CCCN1C(=O)[C@H](CO)NC(=O)[C@H](Cc1ccccc1)NC(=O)CNC(=O)[C@@H]1CCCN1C(=O)[C@@H]1CCCN1C(=O)[C@@H](N)CCCN=C(N)N)C(=O)O (HELM PEPTIDE1{R.P.P.G.F.S.P.[Cha].R}$$$$V2.0)	1	–	23%	–	–
H-RPPGFSPAR-OH	1	–	0.01%	–	–
H-RPPGASPF-OH	1	–	–	–	–
[N-]=[N+]=Nc1ccc(/N=N/c2cc(C[C@H](NC(=O)CNC(=O)[C@@H]3CCCN3C(=O)[C@@H]3CCCN3C(=O)[C@@H](N)CCCN=C(N)N)C(=O)N[C@@H](CO)C(=O)N3CCC[C@H]3C(=O)N[C@@H](Cc3ccccc3)C(=O)O)ccc2O)cc1 (HELM PEPTIDE1{R.P.P.G.[[N-]=[N+]=Nc1ccc(/N=N/c2cc(C[C@H](N[*:1])C(=O)[*:2])ccc2O)cc1].S.P.F}$$$$V2.0)	1	1280 nM	–	–	69%
H-RPPGFSPDR-OH	–	–	0.04%	–	–
H-RPPGYSPFR-OH	1	–	0.3%	–	–
H-RPPGLSPFR-OH	1	–	8%	–	–
CC(C)C[C@H](NC(=O)[C@@H]1CCCN1C(=O)[C@H](CO)NC(=O)[C@H](Cc1ccccc1)NC(=O)CNC(=O)[C@@H]1CCCN1C(=O)[C@@H]1CCCN1C(=O)[C@@H](N)CCCN=C(N)N)C(=O)O	0	–	–	–	–
COc1ccc(C[C@H](NC(=O)[C@@H]2CCCN2C(=O)[C@H](CO)NC(=O)[C@H](Cc2ccccc2)NC(=O)CNC(=O)[C@@H]2CCCN2C(=O)[C@@H]2CCCN2C(=O)[C@@H](N)CCCN=C(N)N)C(=O)O)cc1 (H-RPPGFSPY(Me)-OH)	1	–	–	–	–

More lines, main results first:

Alpha E [1]	EC50 (Oryctolagus cuniculus [2])	Relative affinity [3]	Molecule	ED50 [4]	Response (Oryctolagus cuniculus [5])
1	–	–	NC(N)=NCCC[C@H](N)C(=O)N1CCC[C@H]1C(=O)N1CCC[C@H]1C(=O)NCC(=O)N[C@@H](CC1CCCCC1)C(=O)N[C@@H](CO)C(=O)N1CCC[C@H]1C(=O)N[C@@H](Cc1ccccc1)C(=O)O (HELM PEPTIDE1{R.P.P.G.[Cha].S.P.F}$$$$V2.0)	–	–
1	869 nM	–	H-RPPGYSPF-OH	–	–
0	–	–	NC(N)=NCCC[C@H](N)C(=O)N1CCC[C@H]1C(=O)N1CCC[C@H]1C(=O)NCC(=O)N[C@@H](Cc1ccccc1)C(=O)N[C@@H](CO)C(=O)N1CCC[C@H]1C(=O)N[C@@H](CC1CCCCC1)C(=O)O (HELM PEPTIDE1{R.P.P.G.F.S.P.[Cha]}$$$$V2.0)	–	–
–	–	0.08%	H-RPPGDSPFR-OH	–	–
1	–	0.1%	H-RPPGASPFR-OH	–	–
1	–	–	H-RPPGFSPY-OH	–	–
1	–	14%	COc1ccc(C[C@H](NC(=O)CNC(=O)[C@@H]2CCCN2C(=O)[C@@H]2CCCN2C(=O)[C@@H](N)CCCN=C(N)N)C(=O)N[C@@H](CO)C(=O)N2CCC[C@H]2C(=O)N[C@@H](Cc2ccccc2)C(=O)N[C@@H](CCCN=C(N)N)C(=O)O)cc1 (H-RPPGY(Me)SPFR-OH)	–	–
1	3750 nM	–	N#[N+]c1ccc(C[C@H](NC(=O)CNC(=O)[C@@H]2CCCN2C(=O)[C@@H]2CCCN2C(=O)[C@@H](N)CCCN=C(N)N)C(=O)N[C@@H](CO)C(=O)N2CCC[C@H]2C(=O)N[C@@H](Cc2ccccc2)C(=O)O)cc1	–	–
1	461 nM	–	[N-]=[N+]=Nc1ccc(C[C@H](NC(=O)CNC(=O)[C@@H]2CCCN2C(=O)[C@@H]2CCCN2C(=O)[C@@H](N)CCCN=C(N)N)C(=O)N[C@@H](CO)C(=O)N2CCC[C@H]2C(=O)N[C@@H](Cc2ccccc2)C(=O)O)cc1	–	90%
1	–	–	COc1ccc(C[C@H](NC(=O)CNC(=O)[C@@H]2CCCN2C(=O)[C@@H]2CCCN2C(=O)[C@@H](N)CCCN=C(N)N)C(=O)N[C@@H](CO)C(=O)N2CCC[C@H]2C(=O)N[C@@H](Cc2ccccc2)C(=O)O)cc1 (H-RPPGY(Me)SPF-OH)	–	–
–	–	< 0.01%	NC(N)=NCCC[C@H](NC(=O)[C@H](Cc1cc(I)c(N)c(I)c1)NC(=O)[C@@H]1CCCN1C(=O)[C@H](CO)NC(=O)[C@H](Cc1ccccc1)NC(=O)CNC(=O)[C@@H]1CCCN1C(=O)[C@@H]1CCCN1C(=O)[C@@H](N)CCCN=C(N)N)C(=O)O (HELM PEPTIDE1{R.P.P.G.F.S.P.[Nc1c(I)cc(C[C@H](N[*:1])C(=O)[*:2])cc1I].R}$$$$V2.0)	> 100000 nM	–
–	–	< 0.01%	N=C(N)NCCC[C@H](NC(=O)[C@H](Cc1ccccc1)NC(=O)[C@@H]1CCCN1C(=O)[C@H](CO)NC(=O)[C@H](Cc1cc(I)c(N)c(I)c1)NC(=O)CNC(=O)[C@@H]1CCCN1C(=O)[C@@H]1CCCN1C(=O)[C@@H](N)CCCNC(=N)N)C(=O)O (HELM PEPTIDE1{R.P.P.G.[Nc1c(I)cc(C[C@H](N[*:1])C(=O)[*:2])cc1I].S.P.F.R}$$$$V2.0)	> 100000 nM	–
1	68 nM	–	NC(N)=NCCC[C@H](N)C(=O)N1CCC[C@H]1C(=O)N1CCC[C@H]1C(=O)NCC(=O)N[C@@H](Cc1ccccc1)C(=O)N[C@@H](CO)C(=O)N1CCC[C@H]1C(=O)N[C@@H](Cc1ccccc1)C(=O)O	–	85%
1	–	23%	NC(N)=NCCC[C@H](NC(=O)[C@H](Cc1ccccc1)NC(=O)[C@@H]1CCCN1C(=O)[C@H](CO)NC(=O)[C@H](CC1CCCCC1)NC(=O)CNC(=O)[C@@H]1CCCN1C(=O)[C@@H]1CCCN1C(=O)[C@@H](N)CCCN=C(N)N)C(=O)O (HELM PEPTIDE1{R.P.P.G.[Cha].S.P.F.R}$$$$V2.0)	–	–
1	–	0.1%	H-RPPGFSPLR-OH	–	–
1	5460 nM	–	NC(N)=NCCC[C@H](N)C(=O)N1CCC[C@H]1C(=O)N1CCC[C@H]1C(=O)NCC(=O)N[C@@H](Cc1ccc(N)cc1)C(=O)N[C@@H](CO)C(=O)N1CCC[C@H]1C(=O)N[C@@H](Cc1ccccc1)C(=O)O	–	–
1	–	65%	COc1ccc(C[C@H](NC(=O)[C@@H]2CCCN2C(=O)[C@H](CO)NC(=O)[C@H](Cc2ccccc2)NC(=O)CNC(=O)[C@@H]2CCCN2C(=O)[C@@H]2CCCN2C(=O)[C@@H](N)CCCN=C(N)N)C(=O)N[C@@H](CCCN=C(N)N)C(=O)O)cc1 (H-RPPGFSPY(Me)R-OH)	–	–
